Results from ChEMBL document CHEMBL2157976, “Design, synthesis and biological activities of sorafenib derivatives as antitumor agents” (Bioorg Med Chem Lett, 2012).
The source made the active and inactive calls. No cut-off for these calls is given here.

Legend:
HCT-116 = experiment: Cytotoxicity against human HCT116 cells after 48 hrs by MTT assay; assay type: functional, cell-based; settings: HCT-116, 48 h
Outline: (§1)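 All three human tumour lines were screened in parallel by MTT colorimetric viability assay, with sorafenib as positive control. Antiproliferative potency was expressed as IC50.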

PC-3 = experiment: Cytotoxicity against human PC3 cells after 48 hrs by MTT assay; assay type: functional, cell-based; settings: PC-3, 48 h; outline: as §1
MDA-MB-231 = experiment: Cytotoxicity against human MDA-MB-231 cells after 48 hrs by MTT assay; assay type: functional, cell-based; settings: MDA-MB-231, 48 h; outline: as §1
Aorta = experiment: Antiangiogenic activity in Sprague-Dawley rat aortic ring assessed as inhibition of blood vessel formation at 0.1 uM after 6 days by inverted microscopic analysis; assay type: functional, tissue-based
Outline: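 Sprague-Dawley rat aortic segments were embedded in wells coated with growth factor-reduced Matrigel. They were cultured for 6 d with or without compound, and untreated wells served as control. Microvessel sprouting from the segments was scored.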

CNC(=O)c1cc(Oc2cccc(NC(=S)Nc3ccc(F)c(F)c3)c2)ccn1
IC50 (HCT-116): 30.3 µM
IC50 (PC-3): 33.1 µM
IC50 (MDA-MB-231): > 100 µM

O=C(NC1CCCCC1)c1cc(Oc2cccc(NC(=S)Nc3ccc(F)c(F)c3)c2)ccn1
inhibition (Aorta): Active
IC50 (HCT-116): 8.9 µM
IC50 (PC-3): 8.1 µM
IC50 (MDA-MB-231): > 100 µM

O=C(c1cc(Oc2cccc(NC(=S)Nc3ccc(F)c(F)c3)c2)ccn1)N1CCCC1
IC50 (HCT-116): 52 µM
IC50 (PC-3): 45.6 µM
IC50 (MDA-MB-231): > 100 µM

CNC(=O)c1cc(Oc2cccc(NC(=S)Nc3ccc(Cl)cc3Cl)c2)ccn1
IC50 (HCT-116): 41.2 µM
IC50 (PC-3): 37.8 µM
IC50 (MDA-MB-231): > 100 µM

O=C(NC1CCCCC1)c1cc(Oc2cccc(NC(=S)Nc3cccc(C(F)(F)F)c3)c2)ccn1
IC50 (HCT-116): 8.4 µM
IC50 (PC-3): 16.8 µM
IC50 (MDA-MB-231): > 100 µM

O=C(c1cc(Oc2cccc(NC(=S)Nc3ccc(OC(F)(F)F)cc3)c2)ccn1)N1CCCC1
IC50 (HCT-116): 17.8 µM
IC50 (PC-3): 34.1 µM
IC50 (MDA-MB-231): 37.8 µM

CNC(=O)c1cc(Oc2ccc(NC(=O)Nc3ccc(Cl)c(C(F)(F)F)c3)cc2)ccn1 [SORAFENIB]
inhibition (Aorta): Active
IC50 (PC-3): 6.8 µM

O=C(NCc1ccccc1)c1cc(Oc2cccc(NC(=S)Nc3ccc(Cl)cc3)c2)ccn1
IC50 (HCT-116): 16.5 µM
IC50 (PC-3): 15.8 µM
IC50 (MDA-MB-231): > 100 µM

O=C(NC1CCCCC1)c1cc(Oc2cccc(NC(=S)Nc3ccc(Cl)c(C(F)(F)F)c3)c2)ccn1
inhibition (Aorta): Active
IC50 (HCT-116): 2.8 µM
IC50 (PC-3): 2.2 µM
IC50 (MDA-MB-231): 34.2 µM

O=C(NC1CC1)c1cc(Oc2cccc(NC(=S)Nc3ccc(Cl)c(C(F)(F)F)c3)c2)ccn1
IC50 (HCT-116): 9.3 µM
IC50 (PC-3): 6.8 µM
IC50 (MDA-MB-231): 21.2 µM

O=C(c1cc(Oc2cccc(NC(=S)Nc3cccc(C(F)(F)F)c3)c2)ccn1)N1CCCC1
IC50 (HCT-116): 19.2 µM
IC50 (PC-3): 27 µM
IC50 (MDA-MB-231): 35.4 µM

CC(C)NC(=O)c1cc(Oc2cccc(NC(=S)Nc3ccc(OC(F)(F)F)cc3)c2)ccn1
IC50 (HCT-116): 18.1 µM
IC50 (PC-3): 11.8 µM
IC50 (MDA-MB-231): > 100 µM

O=C(c1cc(Oc2cccc(NC(=S)Nc3ccc(Cl)c(C(F)(F)F)c3)c2)ccn1)N1CCCC1
IC50 (HCT-116): 22.4 µM
IC50 (PC-3): 12.1 µM
IC50 (MDA-MB-231): 40.2 µM

CNC(=O)c1cc(Oc2cccc(NC(=S)Nc3ccc(Cl)cc3)c2)ccn1
IC50 (HCT-116): 39.4 µM
IC50 (PC-3): 24.1 µM
IC50 (MDA-MB-231): > 100 µM

CNC(=O)c1cc(Oc2cccc(NC(=S)Nc3ccc(OC(F)(F)F)cc3)c2)ccn1
IC50 (HCT-116): 33.8 µM
IC50 (PC-3): 34.7 µM
IC50 (MDA-MB-231): > 100 µM

O=C(NCc1ccccc1)c1cc(Oc2cccc(NC(=S)Nc3cccc(C(F)(F)F)c3)c2)ccn1
IC50 (HCT-116): 7.5 µM
IC50 (PC-3): 11 µM
IC50 (MDA-MB-231): 75 µM

CC(C)NC(=O)c1cc(Oc2cccc(NC(=S)Nc3ccc(Cl)cc3)c2)ccn1
IC50 (HCT-116): 22.1 µM
IC50 (PC-3): 21.2 µM
IC50 (MDA-MB-231): 87.5 µM

O=C(NC1CC1)c1cc(Oc2cccc(NC(=S)Nc3cccc(C(F)(F)F)c3)c2)ccn1
IC50 (HCT-116): 20.2 µM
IC50 (PC-3): 22.1 µM
IC50 (MDA-MB-231): 34.8 µM

CCNC(=O)c1cc(Oc2cccc(NC(=S)Nc3ccc(Cl)c(C(F)(F)F)c3)c2)ccn1
inhibition (Aorta): Active
IC50 (HCT-116): 6.9 µM
IC50 (PC-3): 8.5 µM
IC50 (MDA-MB-231): 22.1 µM

CNC(=O)c1cc(Oc2cccc(NC(=S)Nc3ccc(Cl)c(C(F)(F)F)c3)c2)ccn1
IC50 (HCT-116): 15.1 µM
IC50 (PC-3): 16.1 µM
IC50 (MDA-MB-231): 35.7 µM

CCNC(=O)c1cc(Oc2cccc(NC(=S)Nc3ccc(F)c(F)c3)c2)ccn1
IC50 (HCT-116): 30.3 µM
IC50 (PC-3): 26.3 µM
IC50 (MDA-MB-231): > 100 µM

CNC(=O)c1cc(Oc2cccc(NC(=S)Nc3cccc(C(F)(F)F)c3)c2)ccn1
IC50 (HCT-116): 25.3 µM
IC50 (PC-3): 24.5 µM
IC50 (MDA-MB-231): > 100 µM

CCNC(=O)c1cc(Oc2cccc(NC(=S)Nc3cccc(C(F)(F)F)c3)c2)ccn1
IC50 (HCT-116): 19.4 µM
IC50 (PC-3): 18.3 µM
IC50 (MDA-MB-231): 53.1 µM

O=C(NCc1ccccc1)c1cc(Oc2cccc(NC(=S)Nc3ccc(OC(F)(F)F)cc3)c2)ccn1
IC50 (HCT-116): 7.4 µM
IC50 (PC-3): 6.8 µM
IC50 (MDA-MB-231): > 100 µM
